# Htt clearance: mutant huntingtin protein clearance; AID 853; HeLa Exon1htt(103Q)mCFP, aggregate imaging; zero = plate's median compound well; 0.42% of 47,000 active; inhibition, % at 1.5 µM;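 active = inhibition of aggregate fluorescence above about 70%, also judged a hit by eye on the cell image, limit read from the data, passing the limit was not always enough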;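 also: cells exposed to compound for three days before fixation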
# D1 allo mod: D1 dopamine receptor (human) allosteric modulation. P21728. HEK293 D1, CRE-luciferase, dopamine EC30 potentiation; actives deviate in either direction. B-score at 10 µM. 5.9% of 58,000 active. AID 641;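 active = luminescence count or its row- and column-corrected plate score outside the 99.7% band of the plate's sample wells, on either side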
# Target sequence (P21728 whole entry, looked up): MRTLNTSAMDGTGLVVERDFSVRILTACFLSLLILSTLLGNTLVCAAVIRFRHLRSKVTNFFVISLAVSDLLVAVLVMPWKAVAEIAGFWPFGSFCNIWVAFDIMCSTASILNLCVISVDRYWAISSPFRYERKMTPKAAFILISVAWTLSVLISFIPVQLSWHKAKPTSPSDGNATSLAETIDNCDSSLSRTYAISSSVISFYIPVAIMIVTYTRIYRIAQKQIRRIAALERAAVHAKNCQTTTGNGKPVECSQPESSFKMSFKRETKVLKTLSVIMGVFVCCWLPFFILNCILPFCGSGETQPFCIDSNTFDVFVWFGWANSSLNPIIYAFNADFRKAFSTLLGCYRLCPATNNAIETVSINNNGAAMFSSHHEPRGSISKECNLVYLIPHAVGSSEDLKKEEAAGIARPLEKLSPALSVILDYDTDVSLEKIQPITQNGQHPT
# M1 ag: agonists of M1 muscarinic receptor; CHO-M1 cells, Fluo-4 calcium fluorescence, agonist mode; hits give high values; B-score at 10 µM; 3% of 64,000 active; AID 626;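 active = fluorescence rise, raw or as B-score row- and column-corrected plate score, outside the 99.7% band of its plate's samples, either direction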
# M1 antag: M1 muscarinic receptor (rat) antagonism | 3.4% of 64,000 active | B-score at 10 µM | CHO-M1 cells, Fluo-4 calcium, ACh EC80 antagonist mode; hits give low values | P08482;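 active = calcium fluorescence response, raw or row-and-column corrected B-score, differing from the plate sample mean either way at a set confidence level, mostly lower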
# AP ELISA ortho: orthogonal test for alternative complement pathway inhibitors; Human serum alternative complement pathway, LPS-coated ELISA, C3 deposition; tested in compound mixtures; inhibition, % at 5 µM; 0.08% of 62,000 active; AID 1235;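 active = inhibition above 30% in each of the two pooled mixtures holding the compound, so the lower value exceeds 30%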;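 also: 0% = serum in Mg-EGTA without compound and 100% = EDTA serum blank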
#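 Assay system: Human serum alternative complement pathway, C3 deposition on LPS-coated wells | Incubation: 1 h serum-compound exposure at 37 °C | Doses: 5 µM per compound in ten-compound mixtures | Read-out: Percent inhibition | Technique: ELISA with HRP anti-human C3 antibody, TMB substrate, absorbance 450 nm | Replication: Two pool placements per compound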
# M1 antag conf: M1 muscarinic receptor (rat) antagonism, confirmed. calcium response (max-min fluorescence) at 10 µM. CHO-M1 cells, Fluo-4 calcium, ACh EC80 antagonism; hits give low values. 43% of 1,700 active. shares compounds with M1 antag;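 active = calcium response below the same-plate mean of wells given acetylcholine alone at its 80%-effect dose, minus 3 SD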;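 also: raw fluorescence intensity difference in arbitrary instrument units and not normalized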
# mGluR4 antag: mGluR4 (human) activity, M1 antagonist secondary assay; shares compounds with M1 antag; CHO-mGluR4 calcium flux, Fluo-4 fluorescence, glutamate EC80; hits give low values; fluorescence response (max-min) at 10 µM; 0.9% of 1,700 active;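 active = fluorescence response below the plate's average for near-maximal glutamate wells, less 3 SD of those wells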;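 also: raw unnormalized fluorescence span taken in the window right after glutamate addition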
# * hit, by the source's call; nt = not tested or not shown. This is a sample that favours compounds with a hit; in the whole collection about 9% have one here.
SMILES,Htt clearance,D1 allo mod,M1 ag,M1 antag,AP ELISA ortho,M1 antag conf,mGluR4 antag
CCOC(=O)c1sc2nccc(N(C)C)c2c1N=CNOCc1ccccc1,20,nt,nt,nt,nt,nt,nt
Cc1ccc(N2CC(C(=O)Nc3ccncc3)CC2=O)cc1 (centres undefined),-31,-0.39,0.35,0.053,2,nt,nt
COc1ccc(C(c2nnnn2Cc2ccc(F)cc2)N2CCN(c3ccc(OC)cc3)CC2)cc1 (centres undefined),nt,-0.9,0.8,-3.8*,-7,661,168
CCOC(=O)c1ccc(N2C(=O)CC(SCC(N)C(=O)OCC)C2=O)cc1 (centres undefined),nt,-0.35,0.29,0.25,12,nt,nt
Cc1c(C(=O)N2CCN(S(C)(=O)=O)CC2)oc2ccccc12,19,0.3,0.0048,0.59,12,nt,nt
COc1ccc(C(=O)C(CN2CCCC2)c2ccccc2)cc1 (centres undefined),nt,nt,0.00053,-7.4*,nt,239*,240
CCNc1nnc(-c2ccc(C)cc2)o1,19,-0.27,0.57,0.1,-14,nt,nt
Cc1sc2nc3ccc(N4CCCCC4)nn3c(=O)c2c1C,58,1.8,3,-2.3*,16,619,222
COc1cc(-c2nnc(SCc3cccnc3)n2C)cc(OC)c1O,nt,-0.14,0.5,0.39,-20,nt,nt
COc1ccc(OC)c(NS(=O)(=O)c2ccc(SC)cc2)c1,-22,0.5,0.54,-0.22,5,nt,nt
COc1ccc(Nc2nc(N3CCCC3)nc3ccccc23)c(OC)c1,-87,-3.1,-0.69,-8.1*,12,342*,188
CCCCn1c(SCC(=O)N2CCOCC2)nnc1-c1cccs1,-26,1.9,0.59,0.16,11,nt,nt
CCOC(=O)N1CCN(CCC(=O)Nc2ccc(OC(F)(F)F)cc2)CC1,36,-0.49,0.44,-1.5,14,nt,nt
Brc1cccc(-c2nnc3n2CCCCC3)c1,nt,-1.2,-0.28,-0.21,14,nt,nt
CCC1(C)Cc2ccccc2/C(=C/C(=O)N2CCCCC2)N1 (centres undefined),28,0.089,-0.79,-2.7*,13,18*,246
COc1ccc(C2C(C(=O)N3CCN(c4ccccc4)CC3)c3ccccc3C(=O)N2C)cc1OC (centres undefined),-10,-0.67,0.53,-4.4*,17,538,201
C1CCN(c2nc(N3CCCC3)nc(N3CCNCC3)n2)C1,nt,-2.9,-0.6,-0.18,1,nt,nt
c1ccc2c(c1)[nH]c1c(N3CCCC3)ncnc12,-18,-0.97,1,-5.4*,25,405*,203
COc1ccc(S(=O)(=O)N2CCC(C(=O)Nc3ccc4c(c3)OCCO4)CC2)cc1OC,-68,nt,nt,nt,nt,nt,nt
CCC1=NC(c2ccccc2OC)N(O)C1(C)C (centres undefined),16,-0.23,0.11,-15*,8,257*,189
CCOc1cc(S(=O)(=O)N2CCN(CC)CC2)ccc1Cl,11,0.47,1.6,0.12,-2,nt,nt
Cc1sc(NC(=O)c2cccs2)nc1-c1ccccc1,nt,-0.3,-0.033,0.0094,1,nt,nt
COc1ccc(C2C(C(=O)N3CCOCC3)c3ccccc3C(=O)N2c2ccc(OC)cc2)cc1 (centres undefined),-45,0.91,-0.19,-13*,5,701,232
c1ccc2c(c1)[nH]c1c(N3CCN(C4CCCCC4)CC3)ncnc12,-31,nt,-0.43,-2.2,nt,nt,nt
COc1cccc(N2C(=O)C3C(C2=O)C2C=CC3C23CC3)c1 (centres undefined),-22,nt,0.12,-3.1*,9,655,190
SMILES,Htt clearance,D1 allo mod,M1 ag,M1 antag,AP ELISA ortho,M1 antag conf,mGluR4 antag
CC(C)c1ccc(N2C(=O)[C@@H]3Cc4ccccc4CN3C2=O)cc1,-2,0.49,-0.81,-1.3*,12,667,257
NC(=O)C1(N2CCCCC2)CCN(C(=O)CSc2nc3ccccc3s2)CC1,-21,0.7,-1.2,0.086,-3,nt,nt
COc1ccccc1OCc1ccc(C(=O)Nc2ccncc2)o1,nt,0.095,0.018,-0.4,2,nt,nt
COC(=O)c1ccccc1NC(=O)CSc1nnc(-c2cccc(NC(C)=O)c2)n1C,nt,nt,1.4,0.31,19,nt,nt
CN=c1scc(C)n1/N=C/c1ccc(O)cc1,nt,-2.8,-1.1,0.039,4,nt,nt
Cc1nc2c3c(-c4ccccc4)nc(N4CCOCC4)nc3nn2c(C)c1CCC(=O)O,nt,0.081,-0.25,0.095,2,nt,nt
Nc1c(S(=O)(=O)c2cccs2)c2nc3ccccc3nc2n1/N=C/c1cccc(O)c1,nt,-0.038,1,-14*,19,681,194
Cc1cc(C)c2c(CN3CCN(Cc4ccc5c(c4)OCO5)CC3)cc(=O)oc2c1,nt,-0.02,-0.2,-10*,18,61*,299
Nn1c(-c2ccccn2)nnc1-c1ccccn1,-11,-0.23,0.62,-3.1*,19,683,231
O=C(NCc1ccco1)c1cnn2c(C(F)(F)F)cc(-c3cccs3)nc12,-15,0.075,0.82,-0.76,-3,nt,nt
Cc1nc(NC2=NCN(CCCN3CCOCC3)CN2)nc2c(C)cccc12,58,-1.4,-1.6,-7.4*,2,48*,198
CC1(C)CC2(CC(C)(C)NC(=O)N2)NC(=O)N1,nt,2,-1.2,-0.68,-1,nt,nt
CCOC(=O)C1CCCN(C(=O)c2cc3c(C)nc4ccccc4c3o2)C1 (centres undefined),2,0.97,-0.44,-2.7*,11,486*,143*
CCN1CCCC1CNC(=O)c1cc2c(-c3cccc(OC)c3)nn(C)c2s1 (centres undefined),nt,-2.3,0.3,-2.8*,15,570,257
O=C(CSc1nnc(-c2cccs2)n1-c1ccccc1)N1CCc2ccccc21,21,-0.17,0.15,-3*,-2,457,205
CCN1CCN(Cc2cc(=O)oc3cc(C)cc(C)c23)CC1,nt,-1.4,-2.1,-1.2*,8,461*,253
CC(C)CC(NC(=O)C1CCC(C)CC1)C(=O)Nc1ccccn1 (centres undefined),nt,nt,0.014,-3.4*,11,518,188
O=S(=O)(Nc1nccs1)c1ccc(NS(=O)(=O)c2cccs2)cc1,nt,-0.31,-0.15,-0.26,9,nt,nt
CC(C)COCC1CC2(CC(C)C(=O)CC2=O)C(=O)O1 (centres undefined),-20,0.5,-1.1,0.18,-5,nt,nt
O=C(CN1CCCC1)N1c2ccccc2Sc2ccccc21,-22,-0.74,0.12,-19*,4,666,218
O=C(c1cccs1)c1cn(CC(=O)N2CCc3ccccc3C2)c2ccccc12,-11,0.32,-0.56,-7.2*,2,699,175
Cc1ccc(C(=O)OCc2nnc(-c3ccccc3)o2)o1,nt,0.72,0.67,-2.4,6,nt,nt
C=C(C)C1Cc2c(C)nn(-c3nc(C)cc(C)n3)c2C1 (centres undefined),nt,-2,0.82,0.22,6,nt,nt
COc1ccc(S(=O)(=O)N2CCN(c3nc4ccccc4nc3-n3nc(C)cc3C)CC2)cc1,-27,-1.1,0.22,-1,13,nt,nt
O=C(COc1nnnc2ccccc12)N1CCCc2ccccc21,nt,0.0036,-0.072,-0.27,3,nt,nt
Cc1cc(C)c2cc(CN(CC3CCCO3)C(=O)NC3CCCCC3)c(=O)[nH]c2c1 (centres undefined),nt,2.3,0.038,-3.4*,10,469,247
CCc1ccc(C2C3=C(CC(C)(C)CC3=O)Nc3c2c(=O)[nH]c2nc(C)nn32)cc1 (centres undefined),nt,0.3,-1.1,-0.53,17,nt,nt

# Screens as filed in PubChem.
